A selection: hits, their analogues and other compounds. The true share with any hit is near 3.1%.
Ecoli rRNA inh: inhibits bacterial ribosomal RNA function over humanized ribosomes; AID 720706; GFP signal change (wild-type ribosome), % (test concentration not listed); 350,000 compounds, 1.6% hits; E. coli WT GFP vs humanized-ribosome RFP mutants, fluorescence, 24 h; active compounds read low; DMSO median 0, no signal -100;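 active means significant combined selectivity score with lowered wild-type GFP, culture density cut under 30%, mutant RFP and density less affected; inactive means any of these conditions unmet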
S100A4 inh HTS: inhibitors of human S100A4 binding to myosin IIA peptide; P26447; S100A4/TAMRA-MyoIIA peptide fluorescence polarization; inhibition, % at 10.7 µM; 360,000 compounds, 0.14% hits;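 active means mean inhibition of at least 70% across replicates, with every replicate also reaching that level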
Target sequence (P26447 whole entry, looked up): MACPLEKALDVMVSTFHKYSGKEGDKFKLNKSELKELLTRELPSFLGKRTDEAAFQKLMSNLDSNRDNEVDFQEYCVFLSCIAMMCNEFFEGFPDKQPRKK
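Test system – S100A4 monomer (human) · Compound – single-point compound testing · Schedule – 5 min incubation before reading · Probe or stimulus – TAMRA-labelled myosin IIA heavy-chain peptide probe, 5 nM · Benchmarks – neutral control DMSO, positive control TFP · Medium – Calcium-containing HEPES buffer, pH 7.2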
CFTR F508del cor: correctors of CFTR F508del function in bronchial epithelial cells; AID 720511; CFBE cells, YFP halide quenching; stimulated with forskolin plus potentiator P3; % fluorescence drop versus neutral controls; activity (quench increase), % at 7.58 µM; 350,000 compounds, 0.36% hits;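 active means mean added fluorescence quench of at least 8% versus neutral control, with both replicates also reaching 8%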;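 further: cells transiently co-express mutant CFTR-F508del with the halide-sensitive YFP; corrector assay measuring rescue of mutant channel to the surface after 24 h compound exposure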
SIRT5 inh: blocks human SIRT5 desuccinylation of peptide; inhibition, % at 15 µM; Q9NXA8; AID 652115; 330,000 compounds, 1.1% hits; Purified SirT5, succinyl-peptide AMC, trypsin-coupled fluorescence; in the data active means inhibition above about 15%
Target sequence (Q9NXA8 whole entry, looked up): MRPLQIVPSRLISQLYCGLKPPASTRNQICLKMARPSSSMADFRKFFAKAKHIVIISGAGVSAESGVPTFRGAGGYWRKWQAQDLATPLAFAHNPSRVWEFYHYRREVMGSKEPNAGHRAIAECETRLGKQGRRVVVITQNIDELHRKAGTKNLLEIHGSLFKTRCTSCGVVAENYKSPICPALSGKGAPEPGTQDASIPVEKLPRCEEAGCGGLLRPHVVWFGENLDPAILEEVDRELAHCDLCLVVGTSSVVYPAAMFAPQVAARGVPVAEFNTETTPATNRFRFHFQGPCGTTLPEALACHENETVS
ERAP1 inh: blocks human ERAP1 aminopeptidase activity. Q9NZ08. recombinant ERAP1, Leu-AMC fluorescence, 60 min. inhibition, % at 10.7 µM. 340,000 compounds, 0.15% hits;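 active means mean replicate inhibition of at least 30%, or all replicates individually reaching that 30% level; inactive means mean below 30% and not every replicate reaching it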;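 further: 0% = neutral control wells and 100% = L-leucinethiol positive control wells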
* marks the source's active call; other numbers are inactive results; ? = inconclusive; / = no result given; ! = not confirmed by another sample.

SMILES	Ecoli rRNA inh	S100A4 inh HTS	CFTR F508del cor	SIRT5 inh	ERAP1 inh
O=C(c1cc(-c2ccncc2)nc2c(Cl)cccc12)N1CCN(c2ccccc2F)CC1	10.0	-1.5	13.8*	-9.6	2.4
COc1ccc(CN(C)C[C@H]2Oc3c(NC(=O)NC(C)C)cccc3C(=O)N([C@H](C)CO)C[C@H]2C)cc1	4.3	107.1*	-2.6	8.2	-2.2
CN(CCCC(=O)O)c1ccc(N=Nc2ccc([N+](=O)[O-])cc2)cc1	-30.7*	3.3	-0.8	-9.0	1.3
Cc1ccc(S(=O)(=O)Nc2ccc3c(c2)C(=O)N([C@H](C)CO)C[C@H](C)[C@@H](CN(C)S(=O)(=O)c2ccc(F)cc2)OCCCC[C@@H](C)O3)cc1	-0.3	-0.2	0.3	9.3	-1.9
COc1cc2ccc(=O)oc2c(O)c1OCC=C(C)C	-20.8*	2.4	/	/	-1.9
C[C@@H]1CN([C@H](C)CO)C(=O)Cc2cc(NS(=O)(=O)c3ccc(Cl)cc3)ccc2O[C@@H]1CN(C)Cc1ccc(C(F)(F)F)cc1	-1.9	23.4	3.0	-3.3	0.6
Cc1nc(NCC2CCCO2)c2nnn(Cc3ccccc3)c2n1 (stereo unspecified)	-17.5*	-0.5	-0.1	-2.7	0.4
O=C(N=Nc1c(O)[nH]c2ccc([N+](=O)[O-])cc12)c1cc(-c2ccccc2Cl)nc2ccccc12	-0.5	-12.8	-1.6	22.6*	3.0
COc1ccc(-c2cc3cc(C(=O)O)ccn3c2C(=O)c2ccccc2)cc1	-44.0	-1.9	0.9	2.5	6.0
Cc1nnc(N2C(=O)c3cccc4c([N+](=O)[O-])ccc(c34)C2=O)s1	46.2	5.3	?	0.1	-1.2
Cc1ccc(S(=O)(=O)Nc2ccc3c(c2)CC(=O)N([C@H](C)CO)C[C@H](C)[C@@H](CN(C)Cc2ccc(-c4ccccc4)cc2)O3)cc1	-0.2	-6.7	0.8	11.6	-0.8
Nc1cc(S(=O)(=O)O)cc([N+](=O)[O-])c1O	14.4	8.8	1.5	30.1*	4.3
Cc1c(C(=O)Oc2ccc(Cl)cc2)n(C)oc1=O	12.6	-5.1	-0.4	-1.7	0.5
Cc1ccc(/C=C/C(=O)N2CCN(c3cccc(C(F)(F)F)c3)CC2)cc1	-2.6	-4.9	/	30.0*	1.8
C[C@H]1CCCCO[C@H](CN(C)C(=O)C2CCCCC2)[C@@H](C)CN([C@@H](C)CO)C(=O)c2cc(NC(=O)NC3CCCCC3)ccc2O1	-3.2	-4.3	2.1	15.7*!	-1.6
CCCN(C)C[C@H]1OCCCC[C@H](C)Oc2ccc(NC(=O)NC3CCCCC3)cc2C(=O)N([C@@H](C)CO)C[C@H]1C	2.4	-38.7	-5.5	-0.5	2.9
C[C@@H]1CN([C@@H](C)CO)C(=O)c2cc(C#Cc3ccccc3F)cnc2O[C@H]1CN(C)S(=O)(=O)c1ccccc1F	1.2	11.9	-4.3	3.4	0.4
Cc1onc(-c2c(Cl)cccc2Cl)c1C(=O)Nc1ccc2c(c1)OCO2	-21.5*	2.6	4.7	0.2	-1.1
CCCCCCSc1cc(-c2nc3cnccn3c2NCCCC)ccc1OC	2.0	-31.0	/	26.5*	-7.1
c1ccc(CN2CCN(C3CCCSc4ccccc43)CC2)cc1 (stereo unspecified)	-30.5*	4.4	3.4	-3.3	-5.1
Cc1noc(C)c1NC(=O)Nc1ccc2c(c1)C(=O)N([C@@H](C)CO)C[C@H](C)[C@H](CN(C)Cc1ccc(Cl)c(Cl)c1)O2	-2.2	0.3	-3.2	0.6	-2.5
O=C(O)c1ccn2c(C(=O)c3ccccc3)c(-c3ccccc3)cc2c1	-25.8*	-3.8	0.5	1.3	2.6
O=C(/C=C/c1ccccc1Cl)N(Cc1cccs1)C1CCS(=O)(=O)C1 (stereo unspecified)	-34.9*	0.3	-1.8	-5.0	6.7
Oc1ccc(N=Nc2ccc3c(c2)OCCO3)c(O)c1	-38.0*	4.5	0.7	3.0	-1.2
C[C@H](CO)N1C[C@H](C)[C@H](CN(C)S(=O)(=O)c2ccc(Cl)cc2)OCc2cn(nn2)CCCC1=O	-1.9	/	-0.5	/	/
SMILES	Ecoli rRNA inh	S100A4 inh HTS	CFTR F508del cor	SIRT5 inh	ERAP1 inh
C/C(=N\NC(=O)CC#N)c1cc2ccc(O)cc2oc1=O	15.2	-9.1	-1.3	-38.5	80.5*
Cc1noc(C)c1S(=O)(=O)Nc1ccc2c(c1)C(=O)N([C@H](C)CO)C[C@H](C)[C@H](CN(C)CC1CCCCC1)O2	0.9	-0.1	-2.3	-2.1	0.7
Cc1noc(C)c1S(=O)(=O)Nc1ccc2c(c1)CC(=O)N([C@@H](C)CO)C[C@@H](C)[C@@H](CN(C)S(=O)(=O)c1cn(C)cn1)O2	1.6	-2.5	-3.0	2.3	-1.8
C[C@H](CO)N1C[C@H](C)[C@H](CN(C)S(=O)(=O)c2ccccc2)Oc2ncccc2C1=O	6.5	4.4	-0.5	-0.7	2.1
CC(=O)NNC(=O)CCn1c2c(c3ccccc31)CCCC2	15.9	1.2	-4.0	-1.1	1.3
CC=Cc1ccc2n(c1=O)C[C@@H]1[C@@H](CO)[C@H](C(=O)NCC3CCCCC3)N(C(C)=O)[C@H]21 (mixture of isomers)	0.0	-0.7	-1.7	3.4	0.1
O=C(CNC(=O)c1ccco1)N/N=C/c1ccc(O)c([N+](=O)[O-])c1	2.3	-0.9	/	1.3	-1.1
COc1ccc(C2=Nn3c(nnc3-c3ccccc3OC)SC2)cc1OC1CCOC1 (stereo unspecified)	-14.3	0.0	9.7*	/	/
CCCN1C[C@H](C)[C@H](OC)CN(C)C(=O)c2cc(NC(=O)c3cnccn3)ccc2OC[C@H]1C	2.4	-1.4	2.7	-0.3	1.6
C[C@@H]1CN([C@H](C)CO)S(=O)(=O)c2ccc(C#CC3CC3)cc2O[C@@H]1CN(C)Cc1ccccc1F	-12.7	-12.8	-2.6	8.5	-4.5
Oc1ccc(/C=N/Nc2ccc3ccccc3c2)c(O)c1	-32.5*	-2.5	-1.4	-1.3	-5.3
CC(C)C1Nc2c(O)cc(Cl)c([N+](=O)[O-])c2C2C=CCC21 (stereo unspecified)	-54.9	17.0	/	-2.0	1.4
O=C(O)c1ccc(NC2=C/C(=N/S(=O)(=O)c3cccs3)c3ccccc3C2=O)cc1	-25.0	11.8	0.7	19.6*	7.9
Cc1cc(C(=O)COc2ccc(C#N)cc2)c(C)n1CC1CCCO1 (stereo unspecified)	9.1	3.3	1.2	/	-0.1
CCCC(=O)Nc1ccc2c(c1)OC[C@H](C)N(CCC(F)(F)F)C[C@H](C)[C@@H](OC)CN(C)C2=O	-0.3	131.2*	2.0	-0.3	3.8
COc1cccc(CN(C)C[C@@H]2OCc3ccccc3-c3c(n(C)c4ccccc34)C(=O)N([C@H](C)CO)C[C@H]2C)c1	-3.7	-7.9	6.5	29.3*	0.2

Bioassay records (PubChem BioAssay)
